In ChEMBL document CHEMBL4325889, “Natural products hybrids: 3,5,4'-Trimethoxystilbene-5,6,7-trimethoxyflavone chimeric analogs as potential cytotoxic agents against diverse human cancer cells” (Eur J Med Chem, 2019):

Key:
Type in all cases: functional
SR = test: Growth inhibition of human SR cells at 10 uM after 48 hrs by SRB assay relative to control; details: read-out: GI
Method in brief: (§1)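 NCI screen against its human cancer cell line panel by the standard NCI protocol, SRB protein stain. Single dose of 10 μM. Percent growth inhibition versus control; values above 100% mean the cell population fell below the starting number. Each value is the mean of duplicates.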

HOP-92 = test: Growth inhibition of human HOP92 cells at 10 uM after 48 hrs by SRB assay relative to control; details: HOP-92, 48 h, read-out: GI
Method in brief: (§2)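 Screened at the National Cancer Institute by the standard NCI protocol using the sulforhodamine B assay, which measures cellular protein. Single dose of 10 µM. Result is percent growth inhibition; values above 100% mean cell number fell below the initial population. Values are the average of duplicates.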

HCT-116 = test: Growth inhibition of human HCT116 cells at 10 uM after 48 hrs by SRB assay relative to control; details: HCT-116, 48 h, read-out: GI; method in brief: as §2
HCT-15 = test: Growth inhibition of human HCT15 cells at 10 uM after 48 hrs by SRB assay relative to control; details: HCT-15, 48 h, read-out: GI; method in brief: as §2
HT-29 = test: Growth inhibition of human HT-29 cells at 10 uM after 48 hrs by SRB assay relative to control; details: HT-29, 48 h, read-out: GI; method in brief: as §2
KM12 = test: Growth inhibition of human KM12 cells at 10 uM after 48 hrs by SRB assay relative to control; details: KM12, 48 h, read-out: GI; method in brief: as §2
SW-620 = test: Growth inhibition of human SW620 cells at 10 uM after 48 hrs by SRB assay relative to control; details: SW-620, 48 h, read-out: GI; method in brief: as §1
SF-268 = test: Growth inhibition of human SF268 cells at 10 uM after 48 hrs by SRB assay relative to control; details: SF-268, 48 h, read-out: GI; method in brief: as §2
SNB-19 = test: Growth inhibition of human SNB19 cells at 10 uM after 48 hrs by SRB assay relative to control; details: SNB-19, 48 h, read-out: GI; method in brief: as §1
U-251 = test: Growth inhibition of human U251 cells at 10 uM after 48 hrs by SRB assay relative to control; details: U-251, 48 h, read-out: GI; method in brief: as §1
SK-MEL-2 = test: Growth inhibition of human SK-MEL-2 cells at 10 uM after 48 hrs by SRB assay relative to control; details: SK-MEL-2, 48 h, read-out: GI; method in brief: as §2
SK-MEL-5 = test: Growth inhibition of human SK-MEL-5 cells at 10 uM after 48 hrs by SRB assay relative to control; details: SK-MEL-5, 48 h, read-out: GI; method in brief: as §2
UACC-62 = test: Growth inhibition of human UACC62 cells at 10 uM after 48 hrs by SRB assay relative to control; details: UACC-62, 48 h, read-out: GI; method in brief: as §1
IGROV-1 = test: Growth inhibition of human IGROV1 cells at 10 uM after 48 hrs by SRB assay relative to control; details: IGROV-1, 48 h, read-out: GI; method in brief: as §2
OVCAR-3 = test: Growth inhibition of human OVCAR3 cells at 10 uM after 48 hrs by SRB assay relative to control; details: OVCAR-3, 48 h, read-out: GI; method in brief: as §2
OVCAR-5 = test: Growth inhibition of human OVCAR5 cells at 10 uM after 48 hrs by SRB assay relative to control; details: OVCAR-5, 48 h, read-out: GI; method in brief: as §2
OVCAR-8 = test: Growth inhibition of human OVCAR8 cells at 10 uM after 48 hrs by SRB assay relative to control; details: OVCAR-8, 48 h, read-out: GI; method in brief: as §2
ACHN = test: Growth inhibition of human ACHN cells at 10 uM after 48 hrs by SRB assay relative to control; details: read-out: GI; method in brief: as §2
CAKI-1 = test: Growth inhibition of human Caki1 cells at 10 uM after 48 hrs by SRB assay relative to control; details: CAKI-1, 48 h, read-out: GI; method in brief: as §2
MDA-MB-468 = test: Growth inhibition of human MDA-MB-468 cells at 10 uM after 48 hrs by SRB assay relative to control; details: MDA-MB-468, 48 h, read-out: GI; method in brief: as §2

Row | SMILES | inhibition of growth at 10 µM (SR) | inhibition of growth at 10 µM (HOP-92) | inhibition of growth at 10 µM (HCT-116) | inhibition of growth at 10 µM (HCT-15) | inhibition of growth at 10 µM (HT-29) | inhibition of growth at 10 µM (KM12) | inhibition of growth at 10 µM (SW-620) | inhibition of growth at 10 µM (SF-268) | inhibition of growth at 10 µM (SNB-19) | inhibition of growth at 10 µM (U-251) | inhibition of growth at 10 µM (SK-MEL-2) | inhibition of growth at 10 µM (SK-MEL-5) | inhibition of growth at 10 µM (UACC-62) | inhibition of growth at 10 µM (IGROV-1) | inhibition of growth at 10 µM (OVCAR-3) | inhibition of growth at 10 µM (OVCAR-5) | inhibition of growth at 10 µM (OVCAR-8) | inhibition of growth at 10 µM (ACHN) | inhibition of growth at 10 µM (CAKI-1) | inhibition of growth at 10 µM (MDA-MB-468)
1 | COc1cc2oc(-c3cccc(NC(=O)c4ccc5c(c4)OCO5)c3)cc(=O)c2c(O)c1OC | 19% | 38.5% | 21% | 0.04% | 15.6% | 1.48% | -1.42% | 32.5% | 33.8% | 27.1% | 6.66% | 25.9% | 41.4% | 5.56% | -4.7% | 13.7% | 37.8% | 30.5% | 34.4% | 17.6%
2 | COc1ccc(NC(=O)c2cccc(-c3cc(=O)c4c(O)c(OC)c(OC)cc4o3)c2)cc1 | 19.2% | 76.4% | 29.5% | -7.36% | 12.3% | -3.03% | -1.58% | 45.4% | 38.4% | 26.8% | 16.6% | 8.61% | 18.9% | 4.86% | 49.4% | 2.51% | 19.4% | 16.4% | 6.41% | 15.7%
3 | COc1cccc(NC(=O)c2cccc(-c3cc(=O)c4c(OC)c(OC)c(OC)cc4o3)c2)c1 | 58.1% | 58.1% | 39.3% | 45.3% | 49.2% | 46.3% | 10.4% | 36.9% | 17.5% | 37.9% | 24.3% | 36.1% | 37.9% | 46.7% | 33.4% | 9.93% | 53% | 37.5% | 25.3% | 21%
4 | COc1ccc(NC(=O)c2cccc(-c3cc(=O)c4c(OC)c(OC)c(OC)cc4o3)c2)cc1 | 18.4% | 52.7% | 36.6% | 52.9% | 32.9% | 45.2% | 6.52% | 27.9% | 8.54% | 13.9% | 15.3% | 59.1% | 35.2% | 38.7% | 54.3% | 16.8% | 46.1% | 33.4% | 63.7% | 24.3%
